Data set [1] deals with T1, Sterol O-acyltransferase 1 (Chlorocebus aethiops, UniProt O77760).
T1 sequence (O77760 whole entry): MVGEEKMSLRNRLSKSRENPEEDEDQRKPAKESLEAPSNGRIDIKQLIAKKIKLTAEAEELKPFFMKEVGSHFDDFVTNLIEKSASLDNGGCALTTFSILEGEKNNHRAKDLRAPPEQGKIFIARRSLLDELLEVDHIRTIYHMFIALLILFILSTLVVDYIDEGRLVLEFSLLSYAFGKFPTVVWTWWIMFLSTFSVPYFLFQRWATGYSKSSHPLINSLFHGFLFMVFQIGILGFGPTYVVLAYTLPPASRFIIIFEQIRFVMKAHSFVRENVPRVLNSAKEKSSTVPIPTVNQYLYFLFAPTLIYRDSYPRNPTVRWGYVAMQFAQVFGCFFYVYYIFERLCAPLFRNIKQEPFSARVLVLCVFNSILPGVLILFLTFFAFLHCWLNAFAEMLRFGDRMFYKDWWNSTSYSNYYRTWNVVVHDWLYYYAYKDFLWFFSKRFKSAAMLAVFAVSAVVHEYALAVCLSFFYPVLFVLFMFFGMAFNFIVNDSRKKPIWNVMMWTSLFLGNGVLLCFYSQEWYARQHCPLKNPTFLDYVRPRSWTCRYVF
The data set can be described thus: Inhibition of African green monkey SOAT1 expressed in CHO cells assessed as decrease in [14C]CE synthesis from [14C]oleic acid after 6 hrs. In kind it is cell-based.

The target of data set [2] is T2, Sterol O-acyltransferase 2 (Chlorocebus aethiops, UniProt O77759).
T2 sequence (O77759 whole entry): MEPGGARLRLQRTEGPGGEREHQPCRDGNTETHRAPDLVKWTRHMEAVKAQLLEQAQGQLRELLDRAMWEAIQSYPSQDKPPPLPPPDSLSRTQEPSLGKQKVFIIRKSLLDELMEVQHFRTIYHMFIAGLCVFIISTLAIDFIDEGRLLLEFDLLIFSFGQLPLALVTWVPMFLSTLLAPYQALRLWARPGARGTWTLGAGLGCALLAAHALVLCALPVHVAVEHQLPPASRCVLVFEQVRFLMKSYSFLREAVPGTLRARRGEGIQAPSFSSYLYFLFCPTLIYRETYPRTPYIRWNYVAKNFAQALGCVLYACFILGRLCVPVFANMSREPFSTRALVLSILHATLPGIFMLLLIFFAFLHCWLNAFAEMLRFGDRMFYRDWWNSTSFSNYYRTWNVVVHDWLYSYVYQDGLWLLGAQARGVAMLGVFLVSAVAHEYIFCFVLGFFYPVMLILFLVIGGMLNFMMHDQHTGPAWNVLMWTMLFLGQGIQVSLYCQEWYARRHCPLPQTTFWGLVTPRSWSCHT
The data set can be described thus: Inhibition of African green monkey SOAT2 expressed in CHO cells assessed as decrease in [14C]CE synthesis from [14C]oleic acid after 6 hrs. In kind it is cell-based.

Data set [3] is filed under the species Chlorocebus aethiops. The data set can be described thus: Selectivity index, ratio of IC50 for African green monkey SOAT1 expressed in CHO cells to IC50 for African green monkey SOAT2 expressed in CHO cells. It is filed as cell-based. In outline:
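Monolayers of SOAT1- or SOAT2-CHO cells (≥80% confluent, overnight recovery) got CH3OH compound stocks (0–1 mg/mL) plus [14C]oleic acid (1 nmol, 1.85 kBq) for 6 h at 37 °C. Cells were SDS-lysed and Bligh–Dyer extracted, and [14C]CE was quantified by TLC radioimaging as percent of control. IC50s came from triplicate experiments, mean ± SD. SI = log(IC50 SOAT1/IC50 SOAT2).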

Data set [4] is filed under the species Chlorocebus aethiops. In words: Selectivity index, ratio of IC50 for African green monkey SOAT1 isolated from CHO cell microsomes to IC50 for African green monkey SOAT2 isolated from CHO cell microsomes. The essentials: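 Microsomes were made by homogenizing SOAT1- or SOAT2-CHO cells in sucrose/KCl/KH2PO4/EDTA buffer (pH 7.2) and pelleting at 100,000 × g, 1 h, 4 °C. They were incubated with fatty-acid-free BSA and compound in methanol, and the reaction was started with [1-14C]oleoyl-CoA for 5 min at 37 °C. It was stopped with CHCl3:MeOH 2:1, and [14C]CE was measured by TLC radioimaging. Values are mean ± SD, n = 3. SI = log(IC50 SOAT1/IC50 SOAT2).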

Data set [5] relates to CHO. The data set can be described thus: Effect on phospholipid synthesis in CHO cells expressing African green monkey SOAT1 up to 21 to 23 uM. In kind it is ADME, cell-based, Cricetulus griseus. As to conditions: chinese hamster. The essentials: (§1)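 SOAT1- or SOAT2-expressing CHO cells were grown in Ham's F-12 with MEM vitamins, geneticin (300 μg/mL) and 10% heat-inactivated FBS at 37 °C, 5% CO2. Cells were seeded at 1.25 × 10⁵/well, recovered overnight, and used at ≥80% confluence. Compound stocks in CH3OH (0–1 mg/mL) were added with [14C]oleic acid (1 nmol) for 6 h. Lipids were Bligh–Dyer extracted, and [14C]PL was resolved by TLC and imaged.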

The subject of data set [6] is CHO. The data set can be described thus: Effect on phospholipid synthesis in CHO cells expressing African green monkey SOAT2 up to 21 to 23 uM. It is filed as ADME, cell-based, Cricetulus griseus. As to conditions: chinese hamster. In outline: as §1
For data set [7], the system named is CHO. In words: Effect on cell morphology in CHO cells expressing African green monkey SOAT1 up to 21 to 23 uM. In kind it is ADME, cell-based, Cricetulus griseus. The conditions noted are these: chinese hamster.
Data set [8] concerns CHO. The data set can be described thus: Effect on cell morphology in CHO cells expressing African green monkey SOAT2 up to 21 to 23 uM. It is filed as ADME, cell-based, Cricetulus griseus. As to conditions: chinese hamster.
In data set [9] the target is T1, Sterol O-acyltransferase 1. In words: Inhibition of African green monkey SOAT1 isolated from CHO cell microsomes assessed as decrease in [14C]CE synthesis from [1-14C]oleoyl-CoA after 5 mins.
In data set [10] the target is T2, Sterol O-acyltransferase 2. In words: Inhibition of African green monkey SOAT2 isolated from CHO cell microsomes assessed as decrease in [14C]CE synthesis from [1-14C]oleoyl-CoA after 5 mins.

For orientation: IC50 means the point on the concentration scale where inhibition reaches its midpoint. Consider `C[C@@H](C[C@H]1C(=O)N(C)[C@@H](C[C@H](C)C(Cl)(Cl)Cl)C(=O)N1C)C(Cl)(Cl)Cl`, for which the 50% inhibitory concentration (IC50) in data set [1] is 5200 nM; in data set [2], 4200 nM; in data set [9], 2100 nM; in [10], 5300 nM. Further, the log(RatioIC50) in the data set listed under Chlorocebus aethiops [3] stood at 0.092. Moreover, the -log(RatioIC50) in the data set filed under Chlorocebus aethiops [4] was found to be 0.4. For the same molecule, the Activity result with CHO [5], with CHO [6], with CHO [7] and with CHO [8] was “Non-Toxic” each time.
In the case of `CCC(=O)[C@H](C[C@H](C)C(Cl)(Cl)Cl)NC(=O)/C=C/[C@H](C)C(Cl)(Cl)Cl`, the IC50 in data set [1] came to 1200 nM; in data set [2], 2400 nM; in data set [9], 1000 nM; in data set [10] it was 3200 nM. Also, the -log(RatioIC50) in the data set listed under Chlorocebus aethiops [3] stood at 0.3; in the data set listed under Chlorocebus aethiops [4], 0.51. Moreover, the Activity entry in the data set on CHO [5], in the data set with CHO [6], with CHO [7] and in the data set on CHO [8] was “Non-Toxic” in each case.
For `CCC(=O)[C@H](C[C@H](C)C(Cl)(Cl)Cl)NC(=O)[C@H](C[C@H](C)C(Cl)(Cl)Cl)N(C)C`, the IC50 in [1] came to 780 nM; in [2] it was 2800 nM; in [9], 230 nM; in data set [10], 860 nM. In addition, the -log(RatioIC50) in the data set filed under Chlorocebus aethiops [3] came to 0.56; in the data set filed under Chlorocebus aethiops [4], 0.57. Further, the Activity entry in the data set with CHO [5], in the data set with CHO [6], in the data set on CHO [7] and in the data set on CHO [8] was “Non-Toxic” each time.
